ChEMBL document CHEMBL2331413, “Novel in vivo active anti-malarials based on a hydroxy-ethyl-amine scaffold” (Bioorg Med Chem Lett, 2013)
Activity calls are given as the source filed them. The rule behind the calls is not given here.

What was measured:
Plasmodium berghei [1] = experiment: Antimalarial activity against GFP-transfected Plasmodium berghei ANKA in mouse blood assessed as inhibition of schizont maturation after 48 hrs by [3H]hypoxanthine incorporation assay relative to control; type: functional, organism-based
Plasmodium falciparum [2] = experiment: Antimalarial activity against chloroquine-sensitive Plasmodium falciparum NF54 infected in RBC after 72 hrs by [3H]hypoxanthine incorporation assay in presence of 0.5 % albumax; type: functional, organism-based
Plasmodium berghei [3] = experiment: Antimalarial activity against GFP-transfected Plasmodium berghei ANKA infected in mouse assessed as increase in host survival time at 100 mg/kg, po administered as single dose […]; type: functional
How it was run: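 P. berghei-infected mouse model; a single oral dose of 100 mg/kg. Parasitemia was expressed relative to untreated control animals. Mean survival time in days was compared with that of untreated mice.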

Plasmodium berghei [4] = experiment: Antimalarial activity against GFP-transfected Plasmodium berghei ANKA in mouse blood assessed as inhibition of schizont maturation after 72 hrs by [3H]hypoxanthine incorporation assay; type: functional, organism-based
[5] = Metabolic stability in mouse liver microsomes; type: ADME, Microsome; details: read-out: Stability
How it was run: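 In vitro metabolic stability was measured with a mouse liver microsomal preparation and expressed as intrinsic clearance in µl/(min mg).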

Plasmodium falciparum [6] = experiment: Antimalarial activity against chloroquine-resistant Plasmodium falciparum K1 infected in RBC by [3H]hypoxanthine incorporation assay in presence of 0.5 % albumax; type: functional, organism-based
Plasmodium falciparum [7] = experiment: Antimalarial activity against chloroquine-resistant Plasmodium falciparum K1 infected in RBC by [3H]hypoxanthine incorporation assay in presence of 50 % serum; type: functional, organism-based
Plasmodium berghei [8] = experiment: Antimalarial activity against GFP-transfected Plasmodium berghei ANKA in mouse blood assessed as inhibition of schizont maturation compound incubated for 16 hrs followed by 8 hrs of [3H]hypoxanthine incorporation; type: functional, organism-based
Plasmodium berghei [9] = experiment: Antimalarial activity against GFP-transfected Plasmodium berghei ANKA infected in mouse assessed as reduction in parasitemia at 100 mg/kg, po administered as single dose measured after 72 hrs by flow cytometry; type: functional; design: scale not given: the % may be the effect or the level left
Plasmodium falciparum [10] = experiment: Antimalarial activity against chloroquine-sensitive Plasmodium falciparum NF54 infected in RBC after 72 hrs by [3H]hypoxanthine incorporation assay in presence of 50 % serum; type: functional, organism-based
Plasmodium falciparum [11] = experiment: Antimalarial activity against chloroquine-sensitive Plasmodium falciparum NF54 infected in RBC after 24 hrs by [3H]hypoxanthine incorporation assay in presence of 0.5 % albumax; type: functional, organism-based
Plasmodium falciparum [12] = experiment: Antimalarial activity against chloroquine-sensitive Plasmodium falciparum NF54 infected in RBC after 48 hrs by [3H]hypoxanthine incorporation assay in presence of 0.5 % albumax; type: functional, organism-based

SMILES	Activity (Plasmodium berghei [1])	IC50 (Plasmodium falciparum [2]) [nM]	Survival (Plasmodium berghei [3]) [days]	Activity (Plasmodium berghei [4])	microsomal CLint [5] [µL/min/mg]	IC50 (Plasmodium falciparum [6]) [nM]	IC50 (Plasmodium falciparum [7]) [nM]	IC50 (Plasmodium berghei [8]) [nM]	Activity (Plasmodium berghei [9]) [%]	IC50 (Plasmodium falciparum [10]) [nM]	IC50 (Plasmodium falciparum [11]) [nM]	IC50 (Plasmodium falciparum [12]) [nM]
Cc1cc(Nc2ccc(C(=O)N[C@@H](Cc3ccccc3)[C@H](O)CN[C@H](C)c3ccccc3)cc2)ccn1	Active	9.8	3	Active	69	16	26	228	33	29	173	–
CCCN(CCC)Cc1cc(CNC[C@@H](O)[C@H](Cc2ccccc2)NC(=O)c2ccc(N3CCN(C)CC3)cc2)ccc1O	–	65	7	–	90	13	9.5	140	87	42	69	50
C[C@@H](NC[C@@H](O)[C@H](Cc1ccccc1)NC(=O)c1ccc(Nc2ccc(CN3CCCCC3)c(O)c2)cc1)c1ccccc1	–	3.6	–	–	415	–	–	172	–	3.3	25	< 7.8
C[C@@H](NC[C@@H](O)[C@H](Cc1ccccc1)NC(=O)c1ccc(N(C)c2ccncc2)cc1)c1ccccc1	Active	21	–	Active	180	38	42	> 500	–	35	249	27
Cc1cc(Nc2ccc(C(=O)N[C@@H](Cc3ccccc3)[C@H](O)CN[C@H](C)c3ccccc3)cc2)cc(C)n1	Active	8.7	–	Active	–	9	20	329	–	23	198	11
CCCN(CCC)C(=O)c1cccc(C(=O)N[C@@H](Cc2ccccc2)[C@H](O)CN[C@H](C)c2ccccc2)c1	–	2	–	–	> 1250	–	–	> 500	–	10	> 500	< 3.1
C[C@@H](NC[C@@H](O)[C@H](Cc1ccccc1)NC(=O)c1ccc(Nc2ccncc2)cc1)c1ccccc1	Active	20	–	Active	112	27	48	307	–	36	169	26
C[C@@H](NC[C@@H](O)[C@H](Cc1ccccc1)NC(=O)c1ccc(N2CCN(C)CC2)cc1)c1ccccc1	–	8.7	–	–	80	19	32	> 500	–	8.5	> 500	–
